Hits are enriched below; roughly 2.1% of the tested compounds scored in any of these assays.
Shn3 3UTR inh = inhibitors of Schnurri-3 3'UTR reporter in osteoblasts. hit rate 0.52% among 360,000. Clone20 osteoblast Shn3 3'UTR firefly luciferase, 24 h. AID 588674. inhibition, % at 12.5 µM;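 active = mean inhibition of at least 75% with every replicate also reaching 75%; inconclusive = mean inhibition at least 75% but some replicate below; inactive = mean inhibition below 75%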;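 note: 0% = median of neutral control wells and 100% = pilot-screen positive control compound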
PAX8 inh HTS = inhibitors of PAX8 transcriptional activity in RMG-I cells | inhibition, % at 12.6 µM | RMG-I TPO-luciferase reporter, SteadyGlo, 24 h | hit rate 1.2% among 360,000;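 active = mean replicate inhibition at least 60% with every replicate also reaching 60%; inconclusive = only one of the two criteria is met; inactive = mean below 60% and not all replicates reaching 60%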;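 note: luciferase light reporting Pax8 driven TPO promoter activity; plate controls were median of neutral control wells for no effect and mitoxantrone controls for full effect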
LMP1 NFkB inh = reduces LMP1-driven NF-kappaB luciferase signal; inhibition, % at 12.5 µM; LMP1-induced NF-kappaB luciferase reporter cells, luminescence; hit rate 0.69% among 350,000; AID 504558; in the data active = inhibition above about 41%; inconclusive = no clear call, values can overlap the other calls;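 note: 0% = neutral control wells and 100% = reference inhibitor control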
EWS-Fli inh = blocks EWS/Fli oncoprotein-driven transcription; A673 NR0B1-luciferase reporter, viability-normalised; inhibition, % at 12.6 µM; hit rate 0.67% among 350,000;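 active = mean inhibition of at least 50% after viability correction, with every replicate also passing that limit; inconclusive = mean reaches 50% but only one of two replicates passes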;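 note: firefly luciferase signal divided by Alamar Blue viability fluorescence both relative to DMSO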
aSyn UTR inh = MLPCN primary screen, SNCA 5' untranslated region; alpha-synuclein 5'UTR reporter, inhibitor activity; inhibition, % (tested at 7.5 µM); hit rate 0.82% among 300,000; in the data active = inhibition above about 60%; inconclusive = no clear call, values can overlap the other calls;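 note: H4 neuroglioblastoma cells stably carrying SNCA 5'UTR luciferase fusion; 0% = DMSO wells and 100% = positive control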
FN deposition inh = fibronectin deposition inhibition | AH1F fibroblasts, Alexa488-fibronectin deposition fluorescence, overnight | inhibition, % at 12.6 µM | hit rate 0.086% among 350,000;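 active = mean inhibition across replicates of 30% or more, regardless of how many single replicates reach that level; inconclusive = mean under 30% yet at least half of replicates reach 30%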;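 note: positive control wells lacked labelled fibronectin entirely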
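test system = AH1F fibroblasts assembling fluorescent fibronectin matrix | quantity = 10000 AH1F cells per well | buffer or medium = DMEM plus 2% serum, read in PBS | doses = single dose, pinned | incubation = 1 h cell attachment, overnight exposure to compound and label | detection = fluorescence at 485 nm excitation, 525 nm emission | read-out basis = inhibition from reduced deposited-fibronectin fluorescence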
* marks the source's active call; other numbers are inactive results; u = inconclusive; x = no result given.

SMILES	Shn3 3UTR inh	PAX8 inh HTS	LMP1 NFkB inh	EWS-Fli inh	aSyn UTR inh	FN deposition inh
C=C1C(=O)CC2=C1[C@](Cc1ccc(F)cc1)(C(=O)OC)N(C(=O)c1ccccc1)C2	x	11	x	11	x	0
NC(=S)NN=C1c2cc(OCCN3CCOCC3)ccc2-c2ccc(OCCN3CCOCC3)cc21	22	59	-5	64*	-30	15
c1ccc(C2=NN(c3ccccc3)CC2)cc1	-114	-138	-48	-72	-157	-6
C[C@@H]1CN([C@@H](C)CO)C(=O)c2cc(C#CC3CC3)cnc2O[C@@H]1CN(C)S(C)(=O)=O	x	x	x	5	x	-29
CCN(CC)S(=O)(=O)c1ccc(N/N=C/c2cc(OC)c(OC)cc2OC)nc1	11	x	-2	x	-10	x
O=C(C1CCOCC1)N1C[C@@H]2[C@H](c3ccccc31)[C@@H](CO)N2C(=O)Nc1cccc(F)c1	x	-11	x	0	x	4
Cc1cc(C(=O)CN2C(=O)c3ccccc3C2=O)c(C)n1Cc1cccs1	16	x	50*	47	44	x
O=C(Sc1cccc2cccnc12)c1ccc(F)cc1	x	106*	x	49	x	x
CO[C@H]1O[C@H](CO)[C@@H](OC(=O)Nc2ccccc2-c2ccccc2)[C@H](OC(=O)Nc2ccccc2-c2ccccc2)[C@@H]1OC(=O)Nc1ccccc1-c1ccccc1	x	20	x	10	x	x
O=C(/C=C/c1ccccc1)NC(NC(=S)Nc1cccc(Cl)c1)C(Cl)(Cl)Cl (stereo unspecified)	65	x	56*	x	-4	x
CCOc1ccc(C(=O)NCCc2ccccc2)cc1	-1	x	17	59*	u	x
CC1CCN(CCOc2ccc(C(=O)c3ccccc3)cc2)CC1	14	7	80*	18	-1	-3
COc1ccc(-c2nc(CN3CCC(C(=O)N4CCOCC4)CC3)c(C)o2)cc1OC	-8	-25	1	x	-15	6
Cc1ccc(S(=O)(=O)CC(CN2CCCCC2)N2CCCCC2)cc1 (stereo unspecified)	-16	90*	19	-15	-25	-1
CNC1(C)[C@H]2CC[C@H](C2)C1(C)C (stereo partly specified)	16	2	81*	0	x	-9
O=C(NCCOc1ccccc1)c1cc([N+](=O)[O-])ccc1N1CCOCC1	-5	18	13	58*	x	-22
O=[N+]([O-])c1cc(-c2ncccn2)c([N+](=O)[O-])s1	5	9	11	61*	-20	-4
O=C(O)/C=C/c1ccc2ccccc2n1	-8	x	76*	x	-64	2
O=C(Nc1nc2ccccc2[nH]1)c1cccc(F)c1	-20	-81	0	2	-62	4
O=[N+]([O-])c1cc(Cl)c2cccnc2c1O	-10	-22	-10	-12	1	11
CCC1(O)C(=O)OCc2c1cc1n(c2=O)Cc2cc3cc(O)ccc3nc2-1 (stereo unspecified)	29	x	86*	56*	x	x
CCCNC(=O)N[C@@H]1CC[C@H](CCNS(=O)(=O)c2cccc(F)c2)O[C@H]1CO	x	-8	x	4	x	2
COCCN1CSC(=S)N(Cc2ccco2)C1	0	x	45*	x	x	-6
C[C@H]1CN([C@@H](C)CO)C(=O)c2cc(NC(=O)NC3CCCCC3)ccc2O[C@@H]1CN(C)S(=O)(=O)c1ccccc1	x	3	x	4	x	-7
C[C@@H]1CCCCO[C@H](CN(C)S(=O)(=O)c2ccc(Cl)cc2)[C@H](C)CN([C@@H](C)CO)C(=O)c2cc(NS(=O)(=O)c3ccc(F)cc3)ccc2O1	x	83*	x	4	x	-9
SMILES	Shn3 3UTR inh	PAX8 inh HTS	LMP1 NFkB inh	EWS-Fli inh	aSyn UTR inh	FN deposition inh
COc1cccc(/C=C2\SC(=S)N(CCCC(=O)N3CCCCC3)C2=O)c1	-16	27	3	-8	26	1
O=C(C[C@H]1CC[C@H](NC(=O)CC2CC2)[C@@H](CO)O1)NCc1ccc(-c2ccccc2)cc1	x	0	x	-10	x	0
COc1ccc(N=C2S/C(=C\c3ccc(Cl)c([N+](=O)[O-])c3)C(=O)N2CCN(C)C)cc1	47	6	-11	64*	81*	-3
CCCN(C)C[C@H]1OCCCC[C@@H](C)Oc2ccc(N(C)C)cc2C(=O)N([C@H](C)CO)C[C@H]1C	x	8	x	3	x	x
CN(C)CCNc1cccc2sc3ccc(O)cc3c(=O)c12	-36	0	x	4	x	-3
O=C(C[C@@H]1CC[C@H]2[C@@H](COC[C@H](O)CN2Cc2ccccc2F)O1)NC1CCC1	x	22	x	3	x	-3
CO[C@H]1CN(C)C(=O)c2cc(NC(=O)c3ccc(-c4ccccc4)cc3)ccc2OC[C@@H](C)NC[C@@H]1C	x	112*	x	2	x	-9
CCCC[n+]1ccn(C2=C([O-])c3ccccc3C(=O)/C2=N\S(=O)(=O)c2ccc(Cl)cc2)c1	2	17	-10	6	66*	0
CCOC(=O)c1cccc(NC(=O)c2ccc(N(C)C)cc2)c1	-16	-59	-11	76*	55	6
COc1ccc(Nc2nc(N)c([N+](=O)[O-])c(NC3CCCCC3)n2)cc1	-16	20	-24	-15	62*	10
C[C@@H]1CN([C@H](C)CO)C(=O)c2cc(NC(=O)Nc3ccc(F)cc3)ccc2O[C@@H](C)CCCCO[C@H]1CN(C)S(=O)(=O)c1ccc(F)cc1	x	86*	x	2	x	3
C[C@@H]1CN([C@@H](C)CO)S(=O)(=O)c2ccc(C#CC3(O)CCCC3)cc2O[C@H]1CN(C)C(=O)c1ccccc1	x	x	x	2	x	2
CNCc1ccccc1Sc1ccc(O)c(O)c1	10	76*	-4	-4	26	-1
COc1cccc(NC(=O)C[C@H]2CC[C@@H]3[C@@H](COc4ccc(NC(C)=O)cc4C(=O)N3C)O2)c1	x	-7	x	5	x	-1
O=C(C[C@H]1C[C@@H]2c3cc(NS(=O)(=O)c4ccc(F)cc4)ccc3O[C@@H]2[C@H](CO)O1)NC1CCCCC1	x	7	x	-3	x	x
O=C(c1ccc(Br)cc1)c1cc([N+](=O)[O-])ccc1N1CCCCC1	2	97*	11	x	92*	-3
CCc1ccc(S(=O)(=O)/N=C2\C=C(Nc3cccc(C(=O)O)c3)C(=O)c3ccccc32)cc1	15	-25	-9	-87	30	3
CC(NC(=O)c1ccc([N+](=O)[O-])o1)C12CC3CC(CC(C3)C1)C2 (stereo unspecified)	51	66*	-9	18	-168	4
CCOc1ccc(C(CC(=O)O)NC(=O)c2sc3ccccc3c2Cl)cc1 (stereo unspecified)	6	16	51*	-15	-11	3
Cc1ccc(C(C)C)c(OCc2nn(CC(=O)c3ccc(Cl)cc3)c3[n+]2CCCCC3)c1	49	66*	-5	u	10	8
CCCC(=O)NC(=S)Nc1ccccc1C(F)(F)F	3	5	-5	x	30	2
N#C[C@@H]1[C@@H](c2ccc(-c3ccccc3F)cc2)[C@@H](CO)N1C(=O)C1CCC1	x	82*	x	-2	x	9
